For data set [1], the system named is SJSA-1. Kind of data set: Induction of cell cycle arrest in human SJSA-1 cells assessed as accumulation of cells at G2/M phase at 15 uM incubated for 96 hrs by RNaseA/PI staining based flow cytometry analysis (reference value: 18.82 %). In kind it is functional.
The subject of data set [2] is SJSA-1. Kind of data set: Induction of cell cycle arrest in human SJSA-1 cells assessed as accumulation of cells at G2/M phase at 10 uM incubated for 96 hrs by RNaseA/PI staining based flow cytometry analysis (reference value: 18.82 %). The format is functional. Background: In flow cytometry, cells or beads pass a laser one at a time.
In data set [3] the test system is SJSA-1. Kind of data set: Induction of apoptosis in human SJSA-1 cells assessed as early apoptotic cells at 10 uM incubated for 96 hrs by Annexin V-FITC/7-AAD staining based flow cytometric analysis (reference value: 1.9%). The format is functional.
Data set [4] deals with SJSA-1. Kind of data set: Induction of cell cycle arrest in human SJSA-1 cells assessed as accumulation of cells at S phase at 10 uM incubated for 96 hrs by RNaseA/PI staining based flow cytometry analysis (reference value: 30.25 %). In kind it is functional.
Data set [5] concerns SJSA-1. Kind of data set: Induction of apoptosis in human SJSA-1 cells assessed as early apoptotic cells at 15 uM incubated for 96 hrs by Annexin V-FITC/7-AAD staining based flow cytometric analysis (reference value: 1.9%). The format is functional.
Data set [6] concerns SJSA-1. Kind of data set: Induction of apoptosis in human SJSA-1 cells assessed as late apoptotic cells at 10 uM incubated for 96 hrs by Annexin V-FITC/7-AAD staining based flow cytometric analysis (reference value: 3.7%). The format is functional.
The subject of data set [7] is SJSA-1. Kind of data set: Induction of apoptosis in human SJSA-1 cells assessed as viable cells at 15 uM incubated for 96 hrs by Annexin V-FITC/7-AAD staining based flow cytometric analysis (reference value: 94.3%). In kind it is functional. To be noted: read-out: Activity.
Data set [8] deals with HEK-293T. Kind of data set: Cytotoxicity against HEK293T cells assessed as reduction in cell viability at 15 uM incubated for 96 hrs by MTS assay. The following applies: human. In kind it is toxicity, cell-based. The gist of the method: (§1)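 Single-concentration MTS viability with DMSO vehicle control (final ≤0.1%) run in parallel. HEK293T: 3×10^3 cells/well, 15 µM for 96 h. HCT116 p53(-/-): 20 µM for 48 h. Compound added ~24 h after plating; MTS 0.5 mg/mL in fresh medium for 15–30 min, A490. Mean ± SD of three independent experiments, one-way ANOVA with Bonferroni test.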
(In general: Tetrazolium assays rely on reduction of a dye to a coloured formazan, in cell work by metabolically active cells.)

The next data set deals with MCF7. Kind of data set: Antiproliferative activity against human MCF7 cells harboring wild type p53 overexpressing MDM2/4 assessed as inhibition of cell growth incubated for 72 hrs by MTS assay. The format is functional, cell-based. To be noted: MCF7, 72 h. The gist of the method:
(§2)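 MTS viability: cells seeded 1×10^4/well (HCT116), 3×10^3/well (SJSA-1, LNCaP), 5×10^3/well (MCF-7), treated ~24 h after plating with DMSO-stock compounds serially diluted in medium (final DMSO ≤0.1%). Ten or more concentrations over 1–100 µM, duplicates, ≥3 independent runs. Exposure 48 h (HCT116), 72 h (MCF-7), 96 h (SJSA-1, LNCaP). MTS 0.5 mg/mL added for 15–30 min, A490. IC50 from four-parameter variable-slope fit.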

Another data set relates to LNCaP. Kind of data set: Antiproliferative activity against human LNCaP cells harboring wild type p53 overexpressing MDM2/4 assessed as inhibition of cell growth incubated for 96 hrs by MTS assay. In kind it is functional, cell-based. The procedure, abridged:
as §2

Data set [9] is described as follows: Antiproliferative activity against human HCT116-p53-null cells assessed as reduction in cell viability at 20 uM incubated for 48 hrs by MTS assay. In kind it is functional. The gist of the method:
as §1

For data set [10], the system named is SJSA-1. Kind of data set: Induction of cell cycle arrest in human SJSA-1 cells assessed as accumulation of cells at G0/G1 phase at 10 uM incubated for 96 hrs by RNaseA/PI staining based flow cytometry analysis (reference value: 50.93 %). In kind it is functional.
The subject of data set [11] is SJSA-1. Kind of data set: Induction of apoptosis in human SJSA-1 cells assessed as late apoptotic cells at 15 uM incubated for 96 hrs by Annexin V-FITC/7-AAD staining based flow cytometric analysis (reference value: 3.7%). The format is functional.
Data set [12] deals with SJSA-1. Kind of data set: Induction of cell cycle arrest in human SJSA-1 cells assessed as accumulation of cells at S phase at 15 uM incubated for 96 hrs by RNaseA/PI staining based flow cytometry analysis (reference value: 30.25 %). In kind it is functional.
Data set [13] deals with SJSA-1. Kind of data set: Antiproliferative activity against human SJSA-1 cells harboring wild type p53 overexpressing MDM2/4 assessed as inhibition of cell growth incubated for 96 hrs by MTS assay. The format is functional, cell-based. The following applies: SJSA-1, 96 h. The procedure, abridged: as §2
A further data set has as its system HCT-116. Kind of data set: Antiproliferative activity against human HCT-116 cells harboring wild type p53 overexpressing MDM2 assessed as inhibition of cell growth incubated for 48 hrs by MTS assay. The following applies: HCT-116, 48 h. The format is functional, cell-based. The procedure, abridged: as §2
For data set [14], the system named is SJSA-1. Kind of data set: Induction of cell death in human SJSA-1 cells assessed as loss of cell volume at 1.5 times IC50 incubated for 96 hrs by bright field microscopic analysis. In kind it is functional, cell-based. The gist of the method: (§3)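 Brightfield microscopy of SJSA-1 cell morphology after 96 h with DMSO vehicle or compound.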
In data set [15] the test system is SJSA-1. Kind of data set: Induction of apoptosis in human SJSA-1 cells assessed as viable cells at 10 uM incubated for 96 hrs by Annexin V-FITC/7-AAD staining based flow cytometric analysis (reference value: 94.3%). The format is functional. To be noted: read-out: Activity.
The subject of data set [16] is SJSA-1. Kind of data set: Induction of cell death in human SJSA-1 cells assessed as reduction in cell growth at IC50 incubated for 96 hrs by bright field microscopic analysis. In kind it is functional, cell-based. The gist of the method: as §3
The subject of data set [17] is SJSA-1. Kind of data set: Induction of cell cycle arrest in human SJSA-1 cells assessed as accumulation of cells at G0/G1 phase at 15 uM incubated for 96 hrs by RNaseA/PI staining based flow cytometry analysis (reference value: 50.93 %). The format is functional.
Data set [18] has as its target Tumour suppressor p53/oncoprotein Mdm2 (Homo sapiens, UniProt P04637+Q00987). Kind of data set: Inhibition of MDM2/p53 interaction in human U-87 MG cells preincubated for 10 mins under shaking condition and measured after 1.5 hrs by immuno-enzymatic assay. The format is cell-based.
Data set [19] concerns the target Tumour suppressor protein p53/Mdm4 (Homo sapiens, UniProt O15151+P04637). Kind of data set: Inhibition of MDM4/p53 interaction in human SH-SY5Y cells preincubated for 10 mins under shaking condition and measured after 1.5 hrs by immuno-enzymatic assay. In kind it is cell-based.
The subject of data set [20] is SJSA-1. Kind of data set: Induction of cell cycle arrest in human SJSA-1 cells assessed as accumulation of cells at S phase at 22.5 uM incubated for 96 hrs by RNaseA/PI staining based flow cytometry analysis (reference value: 25.88 %). The format is functional.
The subject of data set [21] is SJSA-1. Kind of data set: Induction of cell cycle arrest in human SJSA-1 cells assessed as accumulation of cells at G2/M phase at 15 uM incubated for 96 hrs by RNaseA/PI staining based flow cytometry analysis (reference value: 17.24 %). In kind it is functional.
For data set [22], the system named is SJSA-1. Kind of data set: Induction of apoptosis in human SJSA-1 cells assessed as early apoptotic cells at 22.5 uM incubated for 96 hrs by Annexin V-FITC/7-AAD staining based flow cytometric analysis (reference value: 0.3%). In kind it is functional.
Data set [23] has as its system SJSA-1. Kind of data set: Induction of cell cycle arrest in human SJSA-1 cells assessed as accumulation of cells at S phase at 15 uM incubated for 96 hrs by RNaseA/PI staining based flow cytometry analysis (reference value: 25.88 %). The format is functional.
In data set [24] the test system is SJSA-1. Kind of data set: Induction of cell death in human SJSA-1 cells assessed as reduction in cell growth at 1.5 times IC50 incubated for 96 hrs by bright field microscopic analysis. In kind it is functional, cell-based. The procedure, abridged:
as §3

Data set [25] concerns SJSA-1. Kind of data set: Induction of cell cycle arrest in human SJSA-1 cells assessed as accumulation of cells at G2/M phase at 22.5 uM incubated for 96 hrs by RNaseA/PI staining based flow cytometry analysis (reference value: 17.24 %). The format is functional.
Data set [26] relates to SJSA-1. Kind of data set: Induction of apoptosis in human SJSA-1 cells assessed as viable cells at 22.5 uM incubated for 96 hrs by Annexin V-FITC/7-AAD staining based flow cytometric analysis (reference value: 99.2%). The format is functional. The following applies: read-out: Activity.
Data set [27] relates to SJSA-1. Kind of data set: Induction of apoptosis in human SJSA-1 cells assessed as viable cells at 15 uM incubated for 96 hrs by Annexin V-FITC/7-AAD staining based flow cytometric analysis (reference value: 99.2%). The format is functional. The following applies: read-out: Activity.
Data set [28] has as its system SJSA-1. Kind of data set: Induction of cell cycle arrest in human SJSA-1 cells assessed as accumulation of cells at G0/G1 phase at 22.5 uM incubated for 96 hrs by RNaseA/PI staining based flow cytometry analysis (reference value: 57.09 %). In kind it is functional.
Data set [29] has as its system HEK-293T. Kind of data set: Cytotoxicity against HEK293T cells assessed as reduction in cell viability at 15 uM incubated for 96 hrs by MTS assay relative to control. In kind it is toxicity, cell-based. The following applies: human. The procedure, abridged:
as §1

Data set [30] concerns SJSA-1. Kind of data set: Induction of apoptosis in human SJSA-1 cells assessed as late apoptotic cells at 22.5 uM incubated for 96 hrs by Annexin V-FITC/7-AAD staining based flow cytometric analysis (reference value: 0.6%). In kind it is functional.
Data set [31] deals with SJSA-1. Kind of data set: Induction of cell cycle arrest in human SJSA-1 cells assessed as accumulation of cells at G0/G1 phase at 15 uM incubated for 96 hrs by RNaseA/PI staining based flow cytometry analysis (reference value: 57.09 %). The format is functional.

The source made the active and inactive calls. The calls are words filed in the database; no cut-off is given here.

The results in this text go back to ChEMBL document CHEMBL5108018, “Discovery of MDM2-p53 and MDM4-p53 protein-protein interactions small molecule dual inhibitors” (Eur J Med Chem, 2022).

Sequence of Tumour suppressor p53/oncoprotein Mdm2 (P04637 whole entry): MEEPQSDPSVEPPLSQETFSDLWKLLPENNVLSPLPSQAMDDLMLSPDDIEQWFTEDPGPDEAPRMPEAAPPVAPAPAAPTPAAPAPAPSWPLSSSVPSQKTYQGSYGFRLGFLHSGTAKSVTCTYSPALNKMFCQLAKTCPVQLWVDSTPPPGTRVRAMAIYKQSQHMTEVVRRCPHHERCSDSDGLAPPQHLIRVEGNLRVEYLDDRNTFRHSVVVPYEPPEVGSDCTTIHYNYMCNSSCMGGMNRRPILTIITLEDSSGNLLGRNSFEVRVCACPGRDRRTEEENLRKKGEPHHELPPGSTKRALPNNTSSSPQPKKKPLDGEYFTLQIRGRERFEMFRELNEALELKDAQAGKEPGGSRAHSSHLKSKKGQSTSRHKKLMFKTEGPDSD
Sequence of Tumour suppressor p53/oncoprotein Mdm2 (Q00987 whole entry): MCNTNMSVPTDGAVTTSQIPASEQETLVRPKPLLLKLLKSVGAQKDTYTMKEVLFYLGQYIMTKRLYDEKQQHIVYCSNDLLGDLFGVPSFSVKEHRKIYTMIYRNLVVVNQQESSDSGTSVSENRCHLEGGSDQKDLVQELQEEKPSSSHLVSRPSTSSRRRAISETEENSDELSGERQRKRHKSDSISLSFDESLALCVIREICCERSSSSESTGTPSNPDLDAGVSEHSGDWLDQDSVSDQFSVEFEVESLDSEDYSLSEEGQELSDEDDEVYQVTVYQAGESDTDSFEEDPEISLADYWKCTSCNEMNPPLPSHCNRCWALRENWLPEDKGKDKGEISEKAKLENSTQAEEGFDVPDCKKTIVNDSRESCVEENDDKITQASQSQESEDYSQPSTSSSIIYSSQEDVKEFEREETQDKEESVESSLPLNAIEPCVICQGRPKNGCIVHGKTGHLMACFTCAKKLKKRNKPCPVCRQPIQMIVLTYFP
Sequence of Tumour suppressor protein p53/Mdm4 (P04637 whole entry): as the sequence (P04637 whole entry) above
Sequence of Tumour suppressor protein p53/Mdm4 (O15151 whole entry): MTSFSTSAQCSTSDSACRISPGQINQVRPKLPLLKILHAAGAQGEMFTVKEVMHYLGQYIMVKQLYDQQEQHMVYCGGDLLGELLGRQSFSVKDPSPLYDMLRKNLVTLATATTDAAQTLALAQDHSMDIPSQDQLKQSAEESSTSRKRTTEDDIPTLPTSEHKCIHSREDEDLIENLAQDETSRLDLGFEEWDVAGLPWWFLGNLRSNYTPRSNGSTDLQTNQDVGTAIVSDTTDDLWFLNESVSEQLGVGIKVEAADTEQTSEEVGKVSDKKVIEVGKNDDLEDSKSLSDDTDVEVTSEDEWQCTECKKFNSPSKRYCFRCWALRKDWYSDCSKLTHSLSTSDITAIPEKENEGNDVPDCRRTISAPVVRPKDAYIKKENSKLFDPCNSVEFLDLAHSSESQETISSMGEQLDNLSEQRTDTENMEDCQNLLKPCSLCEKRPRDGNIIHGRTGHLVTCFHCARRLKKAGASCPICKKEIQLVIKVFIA

Take `O=C(Nc1cccc(-n2ccc(-c3ccccc3)n2)c1)C1=NN(c2ccc(Cl)cc2)C2(C(=O)Nc3cc(Cl)ccc32)C1c1cccc(O)c1` (centres undefined): the Activity with SJSA-1 [1] was found to be 3.91%; in the data set on SJSA-1 [2], 8.94%; in the data set with SJSA-1 [3] it was 4.1%; with SJSA-1 [4] it was 16.17%; in the data set on SJSA-1 [5], 14.4%; with SJSA-1 [6] it was 5.2%. The Activity entry is “Non-Toxic” in the data set on HEK-293T [8]; 52% in data set [9]; 74.89% in the data set with SJSA-1 [10]; 19.1% with SJSA-1 [11]; 4.27% in the data set with SJSA-1 [12]; 91.82% in the data set with SJSA-1 [17]. For the same compound, the viability at 15 µM in the data set with SJSA-1 [7] worked out at 65.3%. For the same compound, the IC50 in the data set on MCF7 turned out to be 9.7 µM; in the data set with LNCaP, 11.4 µM; in the data set on SJSA-1 [13] it was 10.7 µM; in the data set with HCT-116, 18.8 µM. Moreover, the outcome in the data set with SJSA-1 [14] and in the data set with SJSA-1 [16] was Active. The viability at 10 µM in the data set on SJSA-1 [15] was found to be 90.5%.

Take `O=C1Nc2ccc(Br)cc2C12C(c1ccccc1)C(c1ccccc1)=NN2c1ccccc1` (centres undefined): the results for the IC50 in data set [18] and in data set [19] were 0.144 µM and 0.295 µM, respectively.

On to `CCOC(=O)C1=NN(c2ccc(Cl)cc2)C2(C(=O)Nc3cc(Cl)ccc32)C1c1cccc(Cl)c1F` (centres undefined), for which the Activity is 11.13% with SJSA-1 [20]; 11.01% with SJSA-1 [21]; 2.9% in the data set on SJSA-1 [22]; 21.48% in the data set on SJSA-1 [23]; 6.67% in the data set on SJSA-1 [25]; 13% in data set [9]. Also, the Activity in the data set with SJSA-1 [28] turned out to be 82.19%; in the data set on HEK-293T [29] it was 24%; in the data set with SJSA-1 [30], 4.3%; with SJSA-1 [31], 67.51%. Moreover, the result with SJSA-1 [24] was Active. Moreover, the IC50 in the data set on MCF7 came to 15.6 µM; in the data set with LNCaP it was 10.7 µM; with SJSA-1 [13] it was 15.6 µM; in the data set on HCT-116 it was 18 µM. Also, the viability at 22.5 µM in the data set with SJSA-1 [26] worked out at 92.7%. Also, the viability at 15 µM with SJSA-1 [27] was determined as 98.6%.

What is called IC50 is the concentration that gives 50% inhibition.
